This note sets out measurements from ChEMBL document CHEMBL1126690, “2'-substituted chalcone derivatives as inhibitors of interleukin-1 biosynthesis” (J Med Chem, 1993).

Type in all cases: functional
The species named for assay [1] is Homo sapiens. The assay can be described thus: (§1) Inhibition of the production of Interleukin-1-beta from human peripheral blood monocytes stimulated with lipopolysaccharide (LPS). The gist of the method:
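Drug in DMSO (1.0 μL) added, 60 min preincubation, then LPS (Salmonella typhimurium; 1.0 μg/mL stock, 20 μL/well). After 20 h, supernatant IL-1β by ELISA; MTT viability on cells.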

For assay [2], the species on record is Homo sapiens. Briefly: (§2) Inhibition of the production of Interleukin-1-beta from human peripheral blood monocytes stimulated with lipopolysaccharide (LPS) at 10 uM.
The species entered for assay [3] is Homo sapiens. The description is as §2. The gist of the method:
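Elutriated human monocytes in RPMI 1640 + 5% FBS, drug added in DMSO 60 min before LPS (Salmonella typhimurium). Tested at 10 μM, the highest concentration assayed. After 20 h, supernatant IL-1β measured by ELISA in duplicate; percent inhibition vs control; MTT viability checked.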
This is another data set of the same source.

A further assay concerns Mus musculus. The assay can be described thus: In vivo activity expressed as percentage survival at 600 mg/kg in mouse septic shock model. The procedure, abridged: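 Female C57Bl/6 mice (18–20 g), groups of 10, given LPS ip (E. coli 0127:B8, in 0.9% saline, 40 mg/kg). Compound in 0.25% methylcellulose (beadmilled 60 min) dosed orally by gavage 20 min later (0.1 mL/g), then every 4 h for 24 h; vehicle controls. Deaths recorded over 3 days; percent survival, χ² at p<0.05, mean of three experiments.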

Assay [4] is filed under the species Homo sapiens. The assay is described as §1. The gist of the method: (§3)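 Human monocytes elutriated from whole blood, 2×10^6 cells/well in RPMI 1640 + 5% FBS. Drug in DMSO (1.0 μL) added, 60 min preincubation, then LPS (Salmonella typhimurium; 1.0 μg/mL stock, 20 μL/well). After 20 h, supernatant IL-1β by ELISA; MTT viability on cells.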
This is another data set of the same source.

The species entered for assay [5] is Homo sapiens. The assay can be described thus: Inhibition of the production of Interleukin-1-beta from human peripheral blood monocytes stimulated with lipopolysaccharide (LPS). The gist of the method:
as §3

pIC50: −log10 of the molar value.

`COC(=O)c1cccc(/C=C/C(=O)c2c(OC)cc(OC)cc2OC)c1`: the pIC50 in the assay filed under Homo sapiens [1] is 5.78.
In turn, `O=C(O)c1ccccc1C(=O)/C=C/c1ccccc1` showed an inhibition at 10 µM in the assay filed under Homo sapiens [2] of 37%.
On to `O=C(/C=C/c1ccccc1)c1ccccn1`, for which the negative-log IC50 (pIC50) in the assay filed under Homo sapiens [1] is 5.21.
In the assay listed under Homo sapiens [1], `O=C(/C=C/c1ccccc1)c1ccccc1[N+](=O)[O-]` gave a pIC50 of 5.82.
Still for that read-out and setting: the same measure for `O=C(/C=C/c1ccccc1)c1cccs1`: 5.24; for `COc1cc(OC)c(C(O)/C=C/c2ccccc2)c(OC)c1` (configuration not stated): 5.27; for `COc1cc(OC)c(C(=O)/C(C)=C/c2ccccc2)c(OC)c1`: 5.29.
The compound `COc1cc(C(=O)/C=C/c2ccc(N(C)C)cc2)cc(OC)c1OC` displayed an inhibition at 10 µM in the assay listed under Homo sapiens [3] of 0%.
For the compound `O=C(/C=C/c1ccccc1)c1ccc([N+](=O)[O-])cc1`, the inhibition at 10 µM in the assay filed under Homo sapiens [2] amounted to 0%.
On to `COC(=O)c1ccccc1C(=O)/C=C/c1ccc(C(=O)Nc2nccs2)cc1`, for which, in the assay filed under Homo sapiens [1], the pIC50 was 5.69. Further, the survival at 600 mg/kg with Mus musculus stood at 30%.
`COc1cc(OC)c(C(=O)/C=C/c2ccc(C(=O)N(C)c3nccs3)cc2)c(OC)c1` gave a pIC50 in the assay filed under Homo sapiens [1] of 6.00.
In the assay listed under Homo sapiens [3], `CS(=O)(=O)Nc1ccccc1C(=O)/C=C/c1ccccc1` registered an inhibition at 10 µM of 0%.
Consider `COc1cc(OC)c(C(=O)/C=C/c2ccncc2)c(OC)c1`, for which the pIC50 in the assay filed under Homo sapiens [1] was 6.23.
On to `COc1cc(OC)c(C(=O)/C=C/c2ccccn2)c(OC)c1`, for which the pIC50 in the assay listed under Homo sapiens [1] was 6.22.
In the case of `COc1ccccc1C(=O)/C=C/c1ccccc1`, the pIC50 in the assay listed under Homo sapiens [1] is 5.65.
On to `COc1cc(OC)c(C(=O)/C=C(\C)c2ccccc2)c(OC)c1`, for which, in the assay filed under Homo sapiens [2], the inhibition at 10 µM is 0%.
As for `COc1cccc(/C=C/C(=O)c2ccccc2)c1OC`, the pIC50 in the assay filed under Homo sapiens [1] is 5.70.
Still for that read-out and setting: the same measure for `CCOc1ccccc1C(=O)/C=C/c1ccccc1`: 6.22; for `O=C(/C=C/c1ccccc1)c1ccccc1C(F)(F)F`: 6.13.
As for `CN(C)c1ccccc1C(=O)/C=C/c1ccccc1`, the pIC50 in the assay listed under Homo sapiens [1] is 5.75.
As for `COc1cc(OC)c(C(=O)/C=C/c2cccnc2)c(OC)c1`, in the assay listed under Homo sapiens [1], the pIC50 is 5.88.
`O=C(/C=C/c1ccccc1)c1ccccc1OCc1ccccc1` showed a pIC50 in the assay filed under Homo sapiens [1] of 5.65.
For the compound `COc1cc(OC)c(C(/C=C/c2ccccc2)=N/O)c(OC)c1`, the Inhibition in the assay filed under Homo sapiens [4] was 34%.
In turn, `COc1cc(OC)c(C/C=C/c2ccccc2)c(OC)c1` yielded an inhibition at 10 µM in the assay filed under Homo sapiens [3] of 0%.
As to `COc1cc(OC)c(C(=O)/C=C/c2cccc(C(=O)Nc3nccs3)c2)c(OC)c1`, the pIC50 in the assay listed under Homo sapiens [1] was 6.30.
Still for that read-out and setting: the figure for `CC(=O)Nc1ccccc1C(=O)/C=C/c1ccccc1` is 5.76.
Compound `COc1cc(OC)c(C(=O)/C=C/c2cccc(C(=O)O)c2)c(OC)c1` gave a pIC50 in the assay listed under Homo sapiens [1] of 5.17.
In the case of `COC(=O)c1ccc(C(=O)/C=C/c2ccccc2)cc1`, in the assay filed under Homo sapiens [2], the inhibition at 10 µM amounted to 5%.
For the compound `COc1cc(C(=O)/C=C/c2ccccc2)cc(OC)c1OC`, the pIC50 in the assay filed under Homo sapiens [1] was 5.74.
With `COc1cc(OC)c(C(=O)/C=C/c2cccc(C(=O)Nc3cccnc3)c2)c(OC)c1`, the pIC50 in the assay listed under Homo sapiens [1] is 5.79.
Regarding `COc1cc(OC)c(C(=O)/C=C/c2ccc(C(=O)N(C)C)cc2)c(OC)c1`, the pIC50 in the assay listed under Homo sapiens [1] was 5.55.
`COc1cc(OC)c(C(=O)/C=C/c2cccc(C(=O)Nc3ccccc3)c2)c(OC)c1` showed a pIC50 in the assay filed under Homo sapiens [1] of 6.24.
In turn, `COc1cccc(/C=C/C(=O)c2c(OC)cc(OC)cc2OC)c1` gave a pIC50 in the assay filed under Homo sapiens [1] of 5.74.
The compound `COc1cccc(C(=O)/C=C/c2ccccc2)c1OC` showed a pIC50 in the assay listed under Homo sapiens [1] of 5.78.
Compound `COc1cc(OC)c(C(=O)C=C(c2ccccc2)c2ccccc2)c(OC)c1` showed an inhibition at 10 µM in the assay listed under Homo sapiens [2] of 0%.
In the case of `COc1cc(OC)c(C(=O)/C=C/c2ccnc3ccccc23)c(OC)c1`, the pIC50 in the assay filed under Homo sapiens [1] was 6.51.
In the case of `COc1cc(OC)c(C(=O)/C=C/c2ccc(C(=O)O)cc2)c(OC)c1`, the pIC50 in the assay listed under Homo sapiens [1] is 5.21.
In turn, `COc1cc(OC)c(C(=O)CCc2ccccc2)c(OC)c1` had an inhibition at 10 µM in the assay filed under Homo sapiens [3] of 0%.
`COc1cc(OC)c(C(=O)/C=C/c2ccc(C(N)=O)cc2)c(OC)c1` had a negative-log IC50 (pIC50) in the assay listed under Homo sapiens [1] of 5.75.
`O=C(Nc1nccs1)c1ccc(/C=C/C(=O)c2ccccc2C(=O)O)cc1` came in with an inhibition at 10 µM in the assay filed under Homo sapiens [3] of 22%.
Compound `COc1cccc(OC)c1C(=O)/C=C/c1ccccc1` gave a negative-log IC50 (pIC50) in the assay listed under Homo sapiens [1] of 5.94.
In the assay filed under Homo sapiens [1], `COc1ccc(C(=O)/C=C/c2ccccc2)c(OC)c1OC` had a pIC50 of 5.77.
As to `CN(C)C(=O)c1ccccc1C(=O)/C=C/c1ccccc1`, in the assay listed under Homo sapiens [1], the pIC50 was 5.26.
With `CCOc1ccc(C(=O)/C=C/c2ccccc2)cc1`, the inhibition at 10 µM in the assay listed under Homo sapiens [2] was 15%.
With `COc1cc(OC)c(C(=O)/C=C/c2ccc(C(=O)Nc3nccs3)cc2)c(OC)c1`, in the assay filed under Homo sapiens [1], the pIC50 is 6.45. In the assay with Mus musculus, this compound returned a survival at 600 mg/kg of 55%.
In the assay listed under Homo sapiens [1], `O=C(/C=C/c1ccccc1)c1ccccc1Br` showed a negative-log IC50 (pIC50) of 5.78.
As to `COc1cc(OC)c(C(=O)NCc2ccccc2)c(OC)c1`, the inhibition at 10 µM in the assay filed under Homo sapiens [3] is 0%.
The compound `COc1cc(OC)c(C(=O)/C=C/c2c(F)cccc2F)c(OC)c1` gave a pIC50 in the assay listed under Homo sapiens [1] of 5.89.
On to `Cc1cc(C)c(C(=O)/C=C/c2ccccc2)c(C)c1`, for which, in the assay filed under Homo sapiens [1], the pIC50 is 5.19.
Still for that read-out and setting: the figure for `COc1cc(OC)c(C(=O)/C=C/c2ccc(C(=O)Nc3ccccc3)cc2)c(OC)c1` is 6.10.
In the assay listed under Homo sapiens [1], `COc1cc(OC)c(C(=O)/C=C/c2ccc(C(=O)Nc3cccnc3)cc2)c(OC)c1` gave a pIC50 of 6.10. This compound also showed a survival at 600 mg/kg in the assay on Mus musculus of 50%.
Regarding `COc1ccc(/C=C/C(=O)c2ccccc2)cc1OC`, the negative-log IC50 (pIC50) in the assay listed under Homo sapiens [1] was 5.63.
`COC(=O)c1ccccc1C(=O)/C=C/c1ccccc1`: the pIC50 in the assay listed under Homo sapiens [1] is 5.71. The compound also registered a survival at 600 mg/kg in the assay on Mus musculus of 20%.
In the assay listed under Homo sapiens [1], `O=C(/C=C/c1ccccc1)c1ccccc1NS(=O)(=O)C(F)(F)F` gave a negative-log IC50 (pIC50) of 5.23.
On the same count and under the same terms, the figure for `CCOc1ccccc1C(=O)/C=C/c1ccncc1` is 5.78; for `COc1cc(OC)c(C(=O)/C=C/c2nccn2C)c(OC)c1` it is 5.42; for `COc1cc(OC)c(C(=O)/C=C/c2cnccn2)c(OC)c1` it is 6.16.
Take `COC(=O)c1ccc(/C=C/C(=O)c2c(OC)cc(OC)cc2OC)cc1`: in the assay filed under Homo sapiens [1], the negative logarithm of the IC50 (pIC50) was 5.71.
With `COc1cc(OC)c(NC(=O)/C=C/c2ccccc2)c(OC)c1`, at 10 µM the inhibition in the assay listed under Homo sapiens [3] was 0%.
For the compound `COc1cc(OC)c(C(=O)c2ccc(-c3ccccc3)cc2)c(OC)c1`, the inhibition at 10 µM in the assay listed under Homo sapiens [3] amounted to 26%.
In the case of `O=C(/C=C/c1ccccc1)c1c(Cl)cccc1Cl`, the pIC50 in the assay filed under Homo sapiens [1] was 5.97.
Take `COc1cc(OC)c(C(=O)/C=C/c2ccccc2)c(OC)c1`: the pIC50 in the assay filed under Homo sapiens [5] was 5.90.
Regarding `O=C(/C=C/c1ccccc1)c1c2ccccc2cc2ccccc12`, the pIC50 in the assay listed under Homo sapiens [1] is 5.85.
The same measure, in the same setting: the figure for `O=C(/C=C/c1ccccc1)c1ccccc1O` [2'-HYDROXYCHALCONE] is 5.37.
In the case of `COc1ccc(C(=O)/C=C/c2ccccc2)cc1OC` [3',4'-DIMETHOXYCHALCONE], the inhibition at 10 µM in the assay listed under Homo sapiens [2] is 44%.
As to `O=C(/C=C/c1ccccc1)c1ccc(O)cc1` [4'-HYDROXYCHALCONE], in the assay filed under Homo sapiens [1], the pIC50 is 5.21.
As for `COc1ccc(C(=O)/C=C/c2ccccc2)cc1` [4'-METHOXYCHALCONE], in the assay listed under Homo sapiens [2], the inhibition at 10 µM worked out at 29%.
Turning to `O=C(/C=C/c1ccccc1)c1ccccc1` [CHALCONE], the pIC50 in the assay filed under Homo sapiens [1] was 5.20.
